The subject of test [1] is SUM149PT. The experiment in a line: Anticancer activity against human SUM149 cells assessed as ALDHbr cells by LSR2 cytometer (reference value: 6.8%). The test is classed as functional. Summed up:
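Cells continuously exposed to drug for 72 h in adherent culture; single-cell suspensions stained with ALDEFLUOR kit and ALDH-high population measured by flow cytometry (LSR2) against a DEAB control. Residual ALDHbr proportion reported (n = 8), mean ± SD, Student's t-test.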

The target in test [2] is Histone-lysine N-methyltransferase EZH2 (Homo sapiens) (UniProt Q15910). The experiment in a line: Inhibition of EZH2 in human SUM159 cells assessed as increase in ALDHbr cells by LSR2 cytometer (reference value: 4.8%). The test is classed as cell-based. The following applies: dose 0.0 µM. Also noted: scale not given: the % may be the effect or the level left. In short, it runs like this: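 SUM159 cells exposed continuously for 72 h in adherent culture to graded doses centred on the IC50. ALDHbr proportion measured by ALDEFLUOR flow cytometry (LSR2) with DEAB as negative control; n = 10.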

Test [3] deals with Breast cancer cell line. The test can be described thus: Antitumor activity against human reimplanted CRCM434 negative breast cancer cells orthotopically xenografted in NSG mouse model of PDX assessed as reduction tumor volume at 3 mg/kg, ip daily for 14 days by limiting dilation analysis. In kind it is functional, organism-based. The following applies: time 14.0 day. Summed up:
(§1)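 After 2 weeks of i.p. treatment (3 mg/kg daily or 50 mg/kg 5 of 7 days), dissociated PDX tumour cells reimplanted into secondary NSG mice at 50, 500 or 5,000 cells. A mouse counted as tumour-bearing once a tumour reached 10 mm. bCSC frequency per 10,000 cells estimated by ELDA; pairwise chi-square test.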
(Xenograft models place foreign cells or tissue in a host animal.)

For test [4], the system named is SUM-159-PT. The test can be described thus: Induction of apoptosis in human SUM159 cells expressing ALDH upto 5 uM incubated for 72 hrs by ALDEFLUOR/YO-PRO-3/ Hoechst 33342 staining based high content imaging microscopic analysis. The test is classed as functional, cell-based. In short, it runs like this: (§2)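 SUM159 at 3,000 cells/well on collagen plates, dosed at 6, 24 and 48 h post-seeding; 0.1% DMSO negative control, cisplatin positive control. At 72 h stained 30 min at 37°C with ALDEFLUOR, YO-PRO-3 and Hoechst 33342, then imaged ice-cold. YO-PRO-3-positive nuclei (above untreated signal) counted over total cells, per ALDHbr/ALDH- subpopulation; n = 6.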

Test [5] deals with Breast cancer cell line. The test can be described thus: Antitumor activity against human reimplanted CRCM404 negative breast cancer cells orthotopically xenografted in NSG mouse model of PDX assessed as reduction tumor volume at 3 mg/kg, ip daily for 14 days by limiting dilation analysis. The test is classed as functional, organism-based. The following applies: time 14.0 day. Summed up: as §1

Test [6] relates to SUM-159-PT. The test can be described thus: Induction of apoptosis in human SUM159 cells expressing ALDHbr upto 5 uM incubated for 72 hrs by ALDEFLUOR/YO-PRO-3/ Hoechst 33342 staining based high content imaging microscopic analysis. The test is classed as functional, cell-based. Summed up:
as §2

For test [7], the system named is SUM-159-PT. The test can be described thus: Anticancer activity against human SUM159 cells expressing BFP assessed as reduction in ALDHbr cell at 5 to 500 nM by LSR2 cytometer analysis. The following applies: dose 5-500 nM. The test is classed as functional, cell-based.
The test system of test [8] is SUM-159-PT. The experiment in a line: Antitumor activity against human SUM159 cells assessed as K-score by measuring ALDHbr cells by LSR2 cytometer. In kind it is functional. Summed up: (§3)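 Cell lines exposed for 72 h in adherent culture to a range of concentrations centred on the MTS-derived IC50. ALDHbr proportion measured by ALDEFLUOR flow cytometry (LSR2). K-score is the linear regression coefficient, on log10-transformed doses, between the untreated condition and the dose predicted to give a 50% decrease or increase in ALDHbr proportion versus control.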

For test [9], the system named is Breast cancer cell line. The test can be described thus: Synergistic antitumor activity against human CRCM434 negative breast cancer cells orthotopically xenografted in NSG mouse model of PDX assessed as reduction ALDHbr cells at 3 mg/kg, ip daily for 14 days cotreated with JQ1 by LSR2 cytometer analysis. Conditions: time 14 day. The test is classed as functional.

Test [10] deals with SUM-159-PT. The experiment in a line: Anticancer activity against human SUM159 cells assessed as decrease in secondary tumor sphere formation incubated for 72 hrs by Extreme limiting dilution analysis. The test is classed as functional, cell-based. Summed up: (§4)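 Cells drug-treated in adherent culture for 72 h, then plated as single cells in ultra-low attachment 96-well plates in serum-free mammary epithelium basal medium. Plating at 25/10/5/3/2/1 cells per well, 18–36 wells per condition. Wells with ≥1 sphere after 10 days scored positive. Secondary spheres were made by dissociating primary spheres. Frequency by ELDA; n = 4; pairwise chi-square test.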

Test [11] relates to Breast cancer cell line. The test can be described thus: Synergistic antitumor activity against human CRCM404 negative breast cancer cells orthotopically xenografted in NSG mouse model of PDX assessed as reduction ALDHbr cells at 3 mg/kg, ip daily for 14 days cotreated with JQ1 by LSR2 cytometer analysis. The test is classed as functional. The following applies: time 14 day.

Test [12] relates to Breast cancer cell line. The experiment in a line: Antitumor activity against human CRCM494 negative breast cancer cells orthotopically xenografted in NSG mouse model of PDX assessed as reduction ALDHbr cells at 3 mg/kg, ip daily for 14 days by LSR2 cytometer analysis. Conditions: time 14.0 day. In kind it is functional, organism-based. Summed up:
(§5)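 Chemo-naïve triple-negative PDX cells injected at 100,000 per fat pad, two fat pads per NSG mouse. At ~80 mm³ tumours, mice received i.p. 3 mg/kg daily for 14 days or 50 mg/kg 5 of 7 days for 2 weeks; placebo was DMSO/HPCD 10% (1:9). Five mice (10 tumours) per group. Tumour growth monitored; after 2 weeks tumours dissociated, mouse cells excluded via anti-H2Kd, ALDHbr measured by ALDEFLUOR flow cytometry and normalised to vehicle.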

Test [13] concerns Breast cancer cell line. The test can be described thus: Antitumor activity against human CRCM404 negative breast cancer cells orthotopically xenografted in NSG mouse model of PDX assessed as reduction ALDHbr cells at 3 mg/kg, ip daily for 14 days by LSR2 cytometer analysis. The following applies: time 14.0 day. The test is classed as functional, organism-based. In short, it runs like this: as §5

Test [14] has as its system Breast cancer cell line. The test can be described thus: Antitumor activity against human reimplanted CRCM494 negative breast cancer cells orthotopically xenografted in NSG mouse model of PDX assessed as reduction tumor volume at 3 mg/kg, ip daily for 14 days by limiting dilation analysis. In kind it is functional, organism-based. Conditions: time 14.0 day. Summed up:
as §1

Test [15] deals with SUM-159-PT. The experiment in a line: Synergistic anticancer activity against human SUM159 cells assessed as decrease in primary tumor sphere formation at 62 nM incubated for 72 hrs in presence of JQ1 by Extreme limiting dilution analysis. The test is classed as functional. Summed up: (§6)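 72 h adherent pretreatment (Sal/JQ1 62 nM/62 nM; docetaxel added at 2 nM where used), then single cells plated in ultra-low attachment 96-well plates in serum-free mammary epithelium basal medium at 25/10/5/3/2/1 cells/well (18–36 wells/condition). Wells with ≥1 sphere after 10 days scored positive; sphere-forming frequency by ELDA. Secondary spheres from dissociated primary spheres. n = 4; pairwise chi-square.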

In test [16] the test system is Breast cancer cell line. The test can be described thus: Synergistic antitumor activity against human CRCM494 negative breast cancer cells orthotopically xenografted in NSG mouse model of PDX assessed as reduction ALDHbr cells at 3 mg/kg, ip daily for 14 days cotreated with JQ1 by LSR2 cytometer analysis. The test is classed as functional. The following applies: time 14 day.

The test system of test [17] is Breast cancer cell line. The experiment in a line: Antitumor activity against human CRCM434 negative breast cancer cells orthotopically xenografted in NSG mouse model of PDX assessed as reduction ALDHbr cells at 3 mg/kg, ip daily for 14 days by LSR2 cytometer analysis. In kind it is functional, organism-based. Conditions: time 14.0 day. In short, it runs like this:
as §5

For test [18], the system named is Breast cancer cell line. The experiment in a line: Antitumor activity against human CRCM404 negative breast cancer cells orthotopically xenografted in NSG mouse model of PDX assessed as reduction in tumor volume at 3 mg/kg, ip daily for 14 days. The following applies: time 14.0 day. The test is classed as functional, organism-based. Summed up: as §5
A short description of test [19]: Antitumor activity against human BrCa-MZ-01 cells assessed as K-score by measuring ALDHbr cells by LSR2 cytometer. The test is classed as functional. Summed up:
as §3

Test [20] has as its system Breast cancer cell line. The test can be described thus: Antitumor activity against human CRCM434 negative breast cancer cells orthotopically xenografted in NSG mouse model of PDX assessed as reduction in tumor volume at 3 mg/kg, ip daily for 14 days. In kind it is functional, organism-based. Conditions: time 14.0 day. Summed up: as §5
Test [21] deals with Breast cancer cell line. The test can be described thus: Antitumor activity against human CRCM494 negative breast cancer cells orthotopically xenografted in NSG mouse model of PDX assessed as reduction in tumor volume at 3 mg/kg, ip daily for 14 days. In kind it is functional, organism-based. The following applies: time 14.0 day. In short, it runs like this: as §5
The subject of test [22] is SUM-159-PT. The experiment in a line: Anticancer activity against human SUM159 cells expressing BFP assessed as reduction in ALDHbr cell at 50 nM by LSR2 cytometer analysis. The test is classed as functional.
For test [23], the system named is SUM149PT. The experiment in a line: Antitumor activity against human SUM149 cells assessed as K-score by measuring ALDHbr cells by LSR2 cytometer. The test is classed as functional. In short, it runs like this: as §3
The nature of test [24]: Antitumor activity against human S68 cells assessed as K-score by measuring ALDHbr cells by LSR2 cytometer. In kind it is functional. In short, it runs like this: as §3
For test [25], the system named is SUM-159-PT. The test can be described thus: Anticancer activity against human SUM159 cells assessed as decrease in primary tumor sphere formation incubated for 72 hrs by Extreme limiting dilution analysis. In kind it is functional, cell-based. Summed up:
as §4

The test system of test [26] is SUM-159-PT. The experiment in a line: Anticancer activity against human SUM159 cells assessed as effect on RFP+/BFP+ cell ratio upto 5 uM after 72 hrs by […]. In kind it is functional, cell-based.
In test [27] the test system is SUM-159-PT. The test can be described thus: Synergistic anticancer activity against human SUM159 cells expressing BFP assessed as reduction in ALDHbr cell 50 nM in presence of JQ1 by LSR2 cytometer analysis. The test is classed as functional.
The test system of test [28] is MDA-MB-436. The test can be described thus: Antitumor activity against human MDA-MB-436 cells assessed as K-score by measuring ALDHbr cells by LSR2 cytometer. The test is classed as functional. Summed up:
as §3

The test system of test [29] is SUM-159-PT. The test can be described thus: Synergistic anticancer activity against human SUM159 cells assessed as decrease in secondary tumor sphere formation at 62 nM incubated for 72 hrs in presence of JQ1 by Extreme limiting dilution analysis. The test is classed as functional. Summed up: as §6

Activity calls are given as the source filed them. The rule behind the calls is not given here.

Chain of Histone-lysine N-methyltransferase EZH2 (Homo sapiens) (Q15910 whole entry, looked up): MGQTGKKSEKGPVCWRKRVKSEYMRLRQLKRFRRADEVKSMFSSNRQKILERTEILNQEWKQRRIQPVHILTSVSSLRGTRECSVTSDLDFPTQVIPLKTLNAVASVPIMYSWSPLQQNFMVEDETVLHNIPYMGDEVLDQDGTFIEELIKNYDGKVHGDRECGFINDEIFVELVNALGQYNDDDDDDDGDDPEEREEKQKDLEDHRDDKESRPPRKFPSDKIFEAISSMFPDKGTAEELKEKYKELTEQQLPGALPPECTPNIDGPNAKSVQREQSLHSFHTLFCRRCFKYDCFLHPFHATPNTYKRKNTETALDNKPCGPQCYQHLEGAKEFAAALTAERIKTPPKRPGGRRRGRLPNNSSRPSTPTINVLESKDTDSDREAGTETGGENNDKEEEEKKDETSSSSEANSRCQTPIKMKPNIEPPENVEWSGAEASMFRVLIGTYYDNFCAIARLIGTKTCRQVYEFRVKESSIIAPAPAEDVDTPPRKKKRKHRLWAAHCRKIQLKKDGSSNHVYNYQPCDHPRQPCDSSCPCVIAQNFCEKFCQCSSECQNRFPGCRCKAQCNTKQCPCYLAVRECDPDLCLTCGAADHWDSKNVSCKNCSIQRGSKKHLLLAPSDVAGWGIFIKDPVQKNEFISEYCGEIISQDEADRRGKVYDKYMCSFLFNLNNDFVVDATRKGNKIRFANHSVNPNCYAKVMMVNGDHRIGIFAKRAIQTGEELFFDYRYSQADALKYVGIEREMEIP

With `CCN(CC)c1ccc(C=O)cc1`, the Activity worked out at 0.3% in test [1] and 0.2% in test [2].
For `CC[C@@H](C(=O)[C@@H](C)[C@@H](O)[C@H](C)[C@@H]1O[C@@H]([C@@H](CC)C(=O)O)CC[C@@H]1C)[C@H]1O[C@]2(C=C[C@@H](O)[C@]3(CC[C@@](C)([C@H]4CC[C@](O)(CC)[C@H](C)O4)O3)O2)[C@H](C)C[C@@H]1C` [SALINOMYCIN], the result in [3], in test [4], in [5], in test [6], in test [7] and in test [10] was Active. The outcome in test [12], in [13], in test [14], in test [17] and in test [25] was Active. The Activity in test [8] was -0.14; in test [19] it was -0.07; in [23] it was -0.06; in test [24] it was -0.19; in [28], -0.12. Besides, the “fold change (FC)” value in test [9] is listed as 2; in test [11], 2; in test [15], 2.4; in test [16] it was 2; in test [22], 2; in [27], 4. Further, the “fold change (FC)” value in test [29] is 5.4. The outcome in [18], in [20], in [21] and in [26] was inactive.
